What was measured:
[1] = melting temperature; fluorescence melt of hairpins on a sequencing array, two-state fit, raised by 9.35 °C to match UV melts; conditions: sodium 0.088 M
Method in brief: (§1)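 Bootstrapped two-state fits yielded melting temperature and folding enthalpy for library hairpins. Cy3 fluorescence, with annealed Cy3 and quencher oligos, was imaged on a sequenced MiSeq flow cell in 50 mM Na-HEPES pH 8.0, 25 mM NaCl in 2.5 °C steps up to 60 °C, and normalised to pre-quench Cy3 and to control constructs. Four replicates were combined by inverse variance, and fitted temperatures were raised by 9.35 °C to match UV melts.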

[2] = folding enthalpy; higher = less favourable; fluorescence melt of hairpins on a sequencing array, two-state fit; conditions: sodium 0.088 M
Method in brief: as §1

Row | Sequence | Tm [1] | folding enthalpy [2]
1 | GGTCCCGAAAGGGGAACC ((((((....)))..))) | 48.5 °C | -17.2 kcal/mol
2 | GGCGCAGGAAACTGTGCC (((.(((....))).))) | 61.2 °C | -47.6 kcal/mol
3 | GCTATGCGAAAGCAAGC (((.(((....)))))) | 51.7 °C | -17.5 kcal/mol
4 | GTATGAGGAAACTCGTAC (((.(((....))).))) | 44 °C | -33.4 kcal/mol
5 | GTCCCCGAAAGGGATGAC ((((((....)))..))) | 44.8 °C | -14.6 kcal/mol
6 | GGCCTAGGAAACTGGGCC ((((.((....)).)))) | 57.9 °C | -47.7 kcal/mol
7 | GGTTTCGGAAACGAAATC (.(((((....))))).) | 48 °C | -25.1 kcal/mol
8 | GATCGTAACAACGATC ((((((....)))))) | 55 °C | -35.4 kcal/mol
9 | GTAGTTACGAAAGTATAC (((..(((....)))))) | 23.9 °C | -10.3 kcal/mol
10 | GCGCAAGGAAACTCGCAC (.((.((....)).)).) | 27.2 °C | -13.1 kcal/mol
11 | GCCTTGCGAAAGCAACGC ((.((((....)))).)) | 54.7 °C | -14.3 kcal/mol
12 | GCCTAGCGAAAGCAGGGC (((..((....))..))) | 62.4 °C | -24 kcal/mol
13 | GGAGCAGGAAACTGCCCC ((.((((....)))).)) | 49.7 °C | -17.4 kcal/mol
14 | GATCACCTTTGTGATC ((((((....)))))) | 55 °C | -42.4 kcal/mol
15 | GCTAACCCGAAAGGGAGC (((..(((....)))))) | 41.1 °C | -15.6 kcal/mol
16 | GCACAGCGAAAGCATTGC (((..((....))..))) | 38.2 °C | -14.4 kcal/mol
17 | GGTCGGGGAAACCTGGCC ((.(.((....)).).)) | 48.4 °C | -28.7 kcal/mol
18 | GATCATATAAATGATC ((((((....)))))) | 43.7 °C | -29.9 kcal/mol
19 | GATCAGAGAACTGATC ((((((....)))))) | 44.5 °C | -30.5 kcal/mol
20 | GACGACGGAAACGTTGTC (((.(((....))).))) | 55 °C | -43.1 kcal/mol
21 | GTGTATACGAAAGTACAC (((..(((....)))))) | 41.1 °C | -23.2 kcal/mol
22 | GCTTGTGGAAACACAGGC ((.((((....)))).)) | 52 °C | -27.2 kcal/mol
23 | GGGTTGGCGAAAGCCCCC (((..(((....)))))) | 46.3 °C | -15.3 kcal/mol

Row | Sequence | Tm [1] | folding enthalpy [2]
24 | GCGCCGCGAAAGCACCGC (((..((....))..))) | 46.2 °C | -16.7 kcal/mol
25 | GACCCAGGAAACTGGGCC (.(((((....))))).) | 47.9 °C | -16.5 kcal/mol
26 | GCGCTGCGAAAGCACGGC ((..(((....)))..)) | 51.5 °C | -15.1 kcal/mol
27 | GATCGCCTCGCGATC ((((((...)))))) | 68.7 °C | -30.2 kcal/mol
28 | GCCACGCGAAAGCGTTGC ((.((((....)))).)) | 57.6 °C | -20.2 kcal/mol
29 | GTCTAAGGAAACTTAGAC (((((((....))))))) | 51.5 °C | -41.9 kcal/mol
30 | GCTACTCGAAAGAGAGC (((.(((....)))))) | 44.8 °C | -25.4 kcal/mol
31 | GCAATTCGAAAGAAGTGC (((.(((....))).))) | 52.4 °C | -34.6 kcal/mol
32 | GCCTCTGGAAACAGAAGC ((.((((....)))).)) | 35.6 °C | -24.2 kcal/mol
33 | GCAGAGGAAACTCTGC ((((((....)))))) | 65.8 °C | -35.2 kcal/mol
34 | GAGGACCGAAAGGTCTC (((.(((....)))))) | 46.5 °C | -10.9 kcal/mol
35 | GTGAACGGAAACGTTTGC (..((((....))))..) | 38.9 °C | -22.6 kcal/mol
36 | GTGTCGCGAAAGCGCCAC (((.(((....))).))) | 57.7 °C | -25.7 kcal/mol
37 | GTTAATCGAAAGATAAAC (((.(((....))).))) | 31.6 °C | -20.7 kcal/mol
38 | GGACTCGAAAGAGACTCC ((((((....)))..))) | 36 °C | -11.6 kcal/mol
39 | GCACGTCGAAAGACCTGC (((.(((....))).))) | 45.2 °C | -28.1 kcal/mol
40 | GTCCGCGGAAACACGGAC (((((.(....).))))) | 54.2 °C | -42 kcal/mol
41 | GGGCCATCGAAAGATCCC (((..(((....)))))) | 31.6 °C | -16.4 kcal/mol
42 | GAGCAAGGAAACTTGCTC (((((((....))))))) | 63.8 °C | -40.4 kcal/mol
43 | GCGGCGTACCGC ((((....)))) | 64.7 °C | -17.2 kcal/mol
44 | GATCACCTAGGTGATC ((((((....)))))) | 59.7 °C | -41.5 kcal/mol
45 | GATCCCATATGGGATC ((((((....)))))) | 61.8 °C | -35.3 kcal/mol
46 | GAAATCGGAAACGGTTTC ((((.((....)).)))) | 46.5 °C | -31.6 kcal/mol

Row | Sequence | Tm [1] | folding enthalpy [2]
47 | GATCGTTTCACGATC ((((((...)))))) | 58.6 °C | -33.5 kcal/mol
48 | GATCAGAAGACTGATC ((((((....)))))) | 44.9 °C | -29.1 kcal/mol
49 | GTCGTCGCGAAAGCGGAC (((..(((....)))))) | 46.5 °C | -10.6 kcal/mol
50 | GATCACAGAAGTGATC ((((((....)))))) | 54.4 °C | -37.4 kcal/mol
51 | GCGTCGCTACGC ((((....)))) | 55.2 °C | -13.7 kcal/mol
52 | GTAATACGAAAGTAGTAC (((.(((....))).))) | 42.5 °C | -34.5 kcal/mol
53 | GTCTCTGCGAAAGCAGAC (((..(((....)))))) | 34.3 °C | -8.28 kcal/mol
54 | GGTCGAGGAAACTCGGTC (..((((....))))..) | 38.4 °C | -16.2 kcal/mol
55 | GGCTACTCGAAAGAGGCC (((..(((....)))))) | 45.7 °C | -30 kcal/mol
56 | GGACCGGCGAAAGCCTCC (((..(((....)))))) | 27.5 °C | -10.2 kcal/mol
57 | GATCGTCGTCACGATC ((((((....)))))) | 53.5 °C | -40.6 kcal/mol
58 | GGATGGCGAAAGCCCTCC (((.(((....))).))) | 49.2 °C | -31.2 kcal/mol
59 | GCTCTGCGAAAGCTTAGC (((..((....))..))) | 44.2 °C | -18.5 kcal/mol
60 | GATCAATGGCTTGATC ((((((....)))))) | 42.2 °C | -29 kcal/mol
61 | GCACGGCGAAAGCGGAGC ((.(.((....)).).)) | 44.7 °C | -17.7 kcal/mol
62 | GTACATCGAAAGATTTAC (((.(((....))).))) | 35 °C | -17.8 kcal/mol
63 | GGACTGCGAAAGCATCC (((.(((....)))))) | 41.8 °C | -13.5 kcal/mol
64 | GTTGTTCGAAAGAATAAC (((.(((....))).))) | 45.6 °C | -31.6 kcal/mol
65 | GAACTGCGAAAGCACTTC (((.(((....))).))) | 28.4 °C | -10.9 kcal/mol
66 | GATCTCCGTTGAGATC ((((((....)))))) | 52.6 °C | -35.6 kcal/mol
67 | GATCATTCCATGATC ((((((...)))))) | 51 °C | -39.4 kcal/mol
68 | GGAAAGCGAAAGCTCTCC (((.(((....))).))) | 44 °C | -22.8 kcal/mol
69 | GAAGGCCGAAAGGCTTTC (((.(((....))).))) | 54.2 °C | -20.6 kcal/mol

Row | Sequence | Tm [1] | folding enthalpy [2]
70 | GGTCAAGGAAACTTGGCC ((.((((....)))).)) | 52.8 °C | -38.1 kcal/mol
71 | GTAGTGGGAAACCATTAC (((.(((....))).))) | 38.1 °C | -32 kcal/mol
72 | GATCTACGGCTAGATC ((((((....)))))) | 37.1 °C | -28.7 kcal/mol
73 | GCCGAGGGAAACCTTGGC (((.(((....))).))) | 58.3 °C | -35.4 kcal/mol
74 | GTCGCAACGAAAGTTGAC (((..(((....)))))) | 29.4 °C | -12.1 kcal/mol
75 | GTGCTTGCGAAAGCACAC (((..(((....)))))) | 61.4 °C | -13.1 kcal/mol
76 | GACTTGCGAAAGCACGTC (((.(((....))).))) | 52.4 °C | -23.3 kcal/mol
77 | GCATCAGGAAACTAATGC ((((.((....)).)))) | 31.5 °C | -22.6 kcal/mol
78 | GTTTGTCGAAAGACAAC (((.(((....)))))) | 47.5 °C | -14.3 kcal/mol
79 | GCAATCGGAAACGATCAC (..((((....))))..) | 25.1 °C | -12 kcal/mol
80 | GTCTGGCGAAAGCCTGAC (((.(((....))).))) | 62 °C | -26.8 kcal/mol
81 | GTCCGGCGAAAGCCAGAC (((.(((....))).))) | 50.7 °C | -27.5 kcal/mol
82 | GATATCCGAAAGGAAATC (((.(((....))).))) | 37.1 °C | -27.2 kcal/mol
83 | GTCACCGAAAGGTGTGAC ((((((....)))..))) | 42.4 °C | -11.6 kcal/mol
84 | GCGTACAAACGC ((((....)))) | 51.1 °C | -21.5 kcal/mol
85 | GCGGATACGAAAGTACGC (((..(((....)))))) | 49.4 °C | -27 kcal/mol
86 | GCTCTGGGAAACCAGGGC ((.((((....)))).)) | 54.6 °C | -38 kcal/mol
87 | GGTCTCGAAAGAGTAACC ((((((....)))..))) | 35.1 °C | -21.9 kcal/mol
88 | GATACCACGAAAGTGATC (((..(((....)))))) | 21.2 °C | -9.05 kcal/mol
89 | GTGTGCGGAAACGTGCAC (((..((....))..))) | 52.9 °C | -38.2 kcal/mol
90 | GGTAGTCCGAAAGGAACC (((..(((....)))))) | 27.1 °C | -12.4 kcal/mol
91 | CGTACGGAAACGTATACG ((((((....)))..))) | 35.5 °C | -17.6 kcal/mol
92 | GACCCAGGAAACCAGGTC ((((..(....)..)))) | 34 °C | -24.3 kcal/mol

Reference: the array DNA melting data of Ke et al. (doi:10.1101/2024.01.08.574731)
